Experimental data: ChEMBL document CHEMBL4627272, “Design, synthesis, and biological activity evaluation of a series of pleuromutilin derivatives with novel C14 side chains” (2020)
Converted amounts (≈) assume the structure as drawn.

Experiments:
Assay type in all cases: functional
[1] = tested on: Staphylococcus epidermidis; test: Antibacterial activity against methicillin-sensitive Staphylococcus epidermidis ATCC 12228 assessed as reduction in bacterial growth incubated for 18 hrs by agar dilution method; conditions: ATCC 12228, 18 h
In short: (§1)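 CLSI agar dilution MIC. Stocks at 1920 μg/ml in 0.2% DMSO, twofold diluted and mixed into agar plates to final 0.03–128 µg/mL. Inoculum set to 0.5 turbidity, diluted 10-fold and applied by multipoint inoculator within 30 min, about 10^4 CFU per spot. Plates incubated 35 ± 2°C for 18 h. MIC is the lowest concentration with no visible growth.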

[2] = tested on: Staphylococcus epidermidis; test: Antibacterial activity against methicillin-resistant Staphylococcus epidermidis 16-5 assessed as reduction in bacterial growth incubated for 18 hrs by agar dilution method; conditions: 16-5, 18 h; in short: as §1
[3] = tested on: Staphylococcus aureus; test: Antibacterial activity against methicillin-sensitive Staphylococcus aureus ATCC 29213 assessed as reduction in bacterial growth incubated for 18 hrs by agar dilution method; conditions: ATCC 29213, 18 h; in short: as §1
[4] = tested on: Staphylococcus aureus; test: Antibacterial activity against methicillin-resistant Staphylococcus aureus ATCC 33591 assessed as reduction in bacterial growth incubated for 18 hrs by agar dilution method; conditions: ATCC 33591, 18 h; in short: as §1

SMILES	MIC [1]	MIC [2]	MIC [3]	MIC [4]
C=C[C@]1(C)C[C@@H](OC(=O)CS[C@@H]2CC[C@H](C(=O)OCC)C[C@H]2NS(=O)(=O)c2ccc(Br)cc2)[C@]2(C)[C@H](C)CC[C@]3(CCC(=O)[C@H]32)[C@@H](C)[C@@H]1O	1 µg/mL (≈ 1.28 µM)	1 µg/mL (≈ 1.28 µM)	1 µg/mL (≈ 1.28 µM)	1 µg/mL (≈ 1.28 µM)
C=C[C@]1(C)C[C@@H](OC(=O)CS[C@@H]2CC[C@H](C(=O)O)C[C@H]2N)[C@]2(C)[C@H](C)CC[C@]3(CCC(=O)[C@H]32)[C@@H](C)[C@@H]1O	2 µg/mL (≈ 3.73 µM)	4 µg/mL (≈ 7.47 µM)	32 µg/mL (≈ 59.7 µM)	32 µg/mL (≈ 59.7 µM)
C=C[C@]1(C)C[C@@H](OC(=O)CS[C@@H]2CC[C@H](C(=O)OCC)C[C@H]2NS(=O)(=O)c2ccc(NC(C)=O)cc2)[C@]2(C)[C@H](C)CC[C@]3(CCC(=O)[C@H]32)[C@@H](C)[C@@H]1O	0.5 µg/mL (≈ 0.657 µM)	0.5 µg/mL (≈ 0.657 µM)	0.5 µg/mL (≈ 0.657 µM)	0.5 µg/mL (≈ 0.657 µM)
C=C[C@]1(C)C[C@@H](OC(=O)CS[C@@H]2CC[C@H](C(=O)OCC)C[C@H]2NS(=O)(=O)c2ccc(C(C)=O)cc2)[C@]2(C)[C@H](C)CC[C@]3(CCC(=O)[C@H]32)[C@@H](C)[C@@H]1O	0.25 µg/mL (≈ 0.335 µM)	0.25 µg/mL (≈ 0.335 µM)	0.25 µg/mL (≈ 0.335 µM)	0.25 µg/mL (≈ 0.335 µM)
C=C[C@]1(C)C[C@@H](OC(=O)CS[C@@H]2CC[C@H](C(=O)OCC)C[C@H]2NS(=O)(=O)c2ccc(F)cc2)[C@]2(C)[C@H](C)CC[C@]3(CCC(=O)[C@H]32)[C@@H](C)[C@@H]1O	0.5 µg/mL (≈ 0.693 µM)	1 µg/mL (≈ 1.39 µM)	1 µg/mL (≈ 1.39 µM)	1 µg/mL (≈ 1.39 µM)
C=C[C@]1(C)C[C@@H](OC(=O)CS[C@@H]2CC[C@H](C(=O)OCC)C[C@H]2N)[C@]2(C)[C@H](C)CC[C@]3(CCC(=O)[C@H]32)[C@@H](C)[C@@H]1O	0.25 µg/mL (≈ 0.443 µM)	0.25 µg/mL (≈ 0.443 µM)	1 µg/mL (≈ 1.77 µM)	1 µg/mL (≈ 1.77 µM)
C=C[C@]1(C)C[C@@H](OC(=O)CS[C@@H]2CC[C@H](C(=O)OCC)C[C@H]2NS(=O)(=O)c2ccc(Cl)cc2)[C@]2(C)[C@H](C)CC[C@]3(CCC(=O)[C@H]32)[C@@H](C)[C@@H]1O	0.5 µg/mL (≈ 0.677 µM)	0.5 µg/mL (≈ 0.677 µM)	1 µg/mL (≈ 1.35 µM)	0.5 µg/mL (≈ 0.677 µM)
C=C[C@]1(C)C[C@@H](OC(=O)CS[C@@H]2CC[C@H](C(=O)OCC)C[C@H]2NS(=O)(=O)c2ccc(OC)cc2)[C@]2(C)[C@H](C)CC[C@]3(CCC(=O)[C@H]32)[C@@H](C)[C@@H]1O	0.25 µg/mL (≈ 0.341 µM)	0.5 µg/mL (≈ 0.681 µM)	0.5 µg/mL (≈ 0.681 µM)	0.25 µg/mL (≈ 0.341 µM)
C=C[C@]1(C)C[C@@H](OC(=O)CS[C@@H]2CC[C@H](C(=O)OCC)C[C@H]2NS(=O)(=O)c2ccc(C)cc2)[C@]2(C)[C@H](C)CC[C@]3(CCC(=O)[C@H]32)[C@@H](C)[C@@H]1O	0.25 µg/mL (≈ 0.348 µM)	0.5 µg/mL (≈ 0.696 µM)	1 µg/mL (≈ 1.39 µM)	1 µg/mL (≈ 1.39 µM)
C=C[C@]1(C)C[C@@H](OC(=O)CS[C@@H]2CC[C@H](C(=O)OCC)C[C@H]2NS(=O)(=O)c2ccccc2)[C@]2(C)[C@H](C)CC[C@]3(CCC(=O)[C@H]32)[C@@H](C)[C@@H]1O	0.5 µg/mL (≈ 0.71 µM)	1 µg/mL (≈ 1.42 µM)	1 µg/mL (≈ 1.42 µM)	0.5 µg/mL (≈ 0.71 µM)
C=C[C@]1(C)C[C@@H](OC(=O)CS[C@@H]2CC[C@H](C(=O)OCC)C[C@H]2NS(=O)(=O)c2ccc([N+](=O)[O-])cc2)[C@]2(C)[C@H](C)CC[C@]3(CCC(=O)[C@H]32)[C@@H](C)[C@@H]1O	0.5 µg/mL (≈ 0.668 µM)	0.5 µg/mL (≈ 0.668 µM)	1 µg/mL (≈ 1.34 µM)	1 µg/mL (≈ 1.34 µM)
C=C[C@]1(C)C[C@@H](OC(=O)CS[C@@H]2CC[C@H](C(=O)OCC)C[C@H]2NS(=O)(=O)c2ccc(C#N)cc2)[C@]2(C)[C@H](C)CC[C@]3(CCC(=O)[C@H]32)[C@@H](C)[C@@H]1O	0.25 µg/mL (≈ 0.343 µM)	0.5 µg/mL (≈ 0.686 µM)	1 µg/mL (≈ 1.37 µM)	1 µg/mL (≈ 1.37 µM)
C=C[C@]1(C)C[C@@H](OC(=O)CS[C@@H]2CC[C@@H](N)C[C@H]2O)[C@]2(C)[C@H](C)CC[C@]3(CCC(=O)[C@H]32)[C@@H](C)[C@@H]1O [LEFAMULIN]	≤ 0.03 µg/mL	0.25 µg/mL (≈ 0.492 µM)	0.25 µg/mL (≈ 0.492 µM)	0.5 µg/mL (≈ 0.985 µM)
